Source: PubChem (Johns Hopkins Ion Channel Center)
In the library only some 3.8% were active in any assay of this set; here they are far more common.
KCNQ1 act: potentiators or activators of human KCNQ1 potassium channel; AID 2648; CHO-K1 KCNQ1, thallium flux FluxOR fluorescence; hits give high values; B-score at 10 µM; P51787; 310,000 compounds, 0.35% hits;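 active = fluorescence ratio B-score, a plate-corrected score, at least three library SD, with initial intensity B-score within 5 SD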
Target sequence (P51787 whole entry, looked up): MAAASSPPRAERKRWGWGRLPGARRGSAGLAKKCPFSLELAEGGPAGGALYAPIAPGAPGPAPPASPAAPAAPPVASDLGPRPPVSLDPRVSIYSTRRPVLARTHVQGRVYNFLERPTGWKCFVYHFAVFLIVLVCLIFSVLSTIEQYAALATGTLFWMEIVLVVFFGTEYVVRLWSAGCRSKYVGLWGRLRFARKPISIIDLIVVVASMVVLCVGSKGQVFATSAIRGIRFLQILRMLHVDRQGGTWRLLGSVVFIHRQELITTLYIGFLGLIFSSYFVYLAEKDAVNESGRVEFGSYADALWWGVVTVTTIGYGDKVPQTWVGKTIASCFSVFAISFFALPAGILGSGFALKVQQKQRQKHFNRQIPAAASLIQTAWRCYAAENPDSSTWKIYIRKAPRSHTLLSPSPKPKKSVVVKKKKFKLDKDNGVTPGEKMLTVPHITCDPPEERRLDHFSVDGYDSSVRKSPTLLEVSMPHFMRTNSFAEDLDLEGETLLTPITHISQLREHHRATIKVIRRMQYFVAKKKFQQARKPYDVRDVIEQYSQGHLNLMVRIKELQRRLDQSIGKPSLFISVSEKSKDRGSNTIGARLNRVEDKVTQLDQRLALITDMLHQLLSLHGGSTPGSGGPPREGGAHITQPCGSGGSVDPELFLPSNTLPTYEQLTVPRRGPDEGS
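assay system = CHO-K1 cells stably expressing KCNQ1 | medium = assay buffer, equal DMSO in all wells | timing = 37 °C overnight plating, 90-min dark dye load, 20-min compound pretreatment | measured by = kinetic FluxOR thallium fluorescence, 10-s 1-Hz baseline, 110-s post-stimulus read | measure = fluorescence change relative to baseline, converted to B score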
KCNQ1 inh: human KCNQ1 channel inhibition; CHO-K1 KCNQ1, FluxOR thallium flux fluorescence; hits give high values; 310,000 compounds, 1.3% hits; B-score at 10 µM; P51787;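 active = compounds whose thallium flux B-score, printed positive for inhibition, exceeds three library SD while starting fluorescence stays within three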;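 also: channel opened by potassium depolarization with thallium stimulus after 20 min compound exposure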
hERG rescue: hERG (human) protection from proarrhythmic block; activation (rescue from dofetilide block), less the hit threshold, % at 10 µM; Q12809; CHO-hERG, FluxOR thallium flux, dofetilide IC70 present; 310,000 compounds, 0.51% hits;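 active = activation above the mean of controls blocked by dofetilide plus 5 SD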;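 also: thallium influx through hERG after potassium depolarization seen as dye fluorescence rise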
Kir21 inh: inhibitors of mouse Kir2.1 inward-rectifier potassium channel; 310,000 compounds, 0.85% hits; HEK293-Kir2.1, FluxOR thallium flux fluorescence; hits give low values; P35561; B-score at 10 µM;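 active = fluorescence ratio B-score at or below minus 3 SD of library scores, with starting-brightness B-score within 2 SD, cut at about -4.2 in these data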;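 also: channel flux triggered by added potassium and thallium sulfate stimulus; B-score of peak minus minimum fluorescence over baseline after thallium stimulus; more negative B-score means stronger Kir2.1 block with less thallium influx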
KCNK3 block: human KCNK3 channel inhibition, primary screen | B-score at 10 µM | CHO-KCNK3 thallium flux, FluxOR fluorescence; hits give low values | 340,000 compounds, 0.84% hits;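 active = B-score under library mean minus 4 SD, starting fluorescence ratio at most library mean plus 5 SD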;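 also: more negative B-score means stronger inhibition of thallium flux through KCNK3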
KCNK9 block: blocks the human KCNK9 two-pore domain potassium channel; Q9NPC2; HEK293 KCNK9, FluxOR thallium flux fluorescence; hits give low values; B-score at 10 µM; 310,000 compounds, 1.2% hits;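 active = ratio B-score over 3 SD below the library mean, with starting fluorescence within 5 SD of its mean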;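 also: negative B-score means less thallium flux so channel inhibition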
Starred values were filed as active, the others as inactive; i = inactive; x = no result given.

SMILES	KCNQ1 act	KCNQ1 inh	hERG rescue	Kir21 inh	KCNK3 block	KCNK9 block
Cc1cccc(S(=O)(=O)Nc2ccc(C)c3c2OC(C)(C)C3)c1	i	i	-9	-5.9*	i	i
CCCn1c(/C=N/Nc2nc3ccccc3[nH]2)nc2ccccc21	x	x	x	x	i	x
CC(=O)N1CCN(c2ccccc2NC(=O)COc2cc(C)ccc2C(C)C)CC1	i	6*	-24	-3.2	i	i
O=C(NC(=S)Nc1cccc(Cl)c1N1CCCCC1)c1cccs1	24*	i	7.2*	-2.3	i	i
CCOc1ccc(C(=O)NC(C(=O)N2CCC2)C(C)C)cc1 (stereo not given)	x	x	x	x	i	x
CCOc1ccc(-c2noc(CCC(=O)NC3CCCCC3)n2)cc1OC	i	i	-8	0.02	i	i
CC(C)(C)C1CCC(C(=O)OCC(=O)c2ccc[nH]2)CC1 (stereo not given)	i	i	-4	-5.3*	i	i
COC(=O)c1sccc1NC(=O)CSc1ccccc1NS(=O)(=O)c1ccc(Cl)cc1	i	i	-1	0.27	i	i
COC(=O)c1sc(NC(=S)NNC(=O)c2c(Br)c(C)nn2C)c(C(=O)OC)c1C	i	6*	-11	0.46	i	i
CCN(CC)CC(C)CNC(=O)C1(O)c2ccccc2NC(=O)N1c1ccc(Cl)c(Cl)c1 (stereo not given)	i	i	-10	0.57	i	i
CCC(C)(C)n1nnnc1C(c1ccncc1)N1CCC(Cc2ccccc2)CC1 (stereo not given)	i	i	-3	-0.67	i	i
COc1ccc(C(=O)CC(=O)C(=O)Nc2ccccc2Cl)cc1	i	i	13*	0.21	i	i
CCC(c1nnnn1CCc1ccccc1)N(Cc1ccco1)Cc1cc2cc(C)cc(C)c2[nH]c1=O (stereo not given)	i	i	-7	-0.34	i	i
Cc1cc(NC(=O)c2cc(-c3ccncc3)nc3ccccc23)ccc1Br	x	x	x	x	-13*	x
CCC(C(=O)Nc1ccncc1)c1ccccc1 (stereo not given)	i	i	-7	-0.42	i	i
CCn1c2ccccc2c2cc(NC(=O)c3ccc(=O)oc3)ccc21	i	i	-17	0.38	i	i
Cc1ccc(NS(=O)(=O)c2ccccc2Cl)c2c1CC(C)(C)O2	i	i	-13	-4.4*	i	i
COc1ccc(N2CCN(c3ncnc4scc(-c5ccc(C)cc5)c34)CC2)cc1	i	i	-4	1.6	i	-7.9*
Cc1noc(C)c1S(=O)(=O)Nc1cccc(C(F)(F)F)c1	i	6*	-8	-0.01	i	i
O=C1/C(=N\S(=O)(=O)c2cccs2)C([n+]2cccc(Cc3ccccc3)c2)=C([O-])c2ccccc21	i	i	-8	-0.68	i	-6.6*
Cc1ccc(S(=O)(=O)N2CCOCC2)cc1N/N=C(\C#N)c1nc2ccccc2[nH]1	i	6*	-16	-0.47	i	i
O=S(=O)(/N=C(/c1ccccc1)N1CCOCC1)c1ccc(F)cc1	i	i	-1	-0.05	i	i
CC1(C)CC(=O)/C(=C(/O)Cc2ccccc2)C(=NCCc2ccccc2)C1	i	i	-14	-4.3*	i	i
CCc1nc(SCC(=O)Nc2ccc(F)cc2F)c2c(=O)n(C)c(=O)n(C)c2n1	i	i	-5	-0.96	i	i
COc1ccc(N2CSC3=C(C#N)C(c4cccc(OC)c4OC)CC(=O)N3C2)cc1 (stereo not given)	i	i	-9	0.34	i	i
Cc1cccc(OC(=O)NCCOC(=O)N(O)c2ccc(Cl)cc2)c1	i	6*	-10	-0.58	i	i
Cc1ccc(S(=O)(=O)N2CCCCC2)cc1C(=O)NCCCN1CCOCC1	i	i	-6	-0.06	i	i
COC(=O)C1=C(C(=O)OC)[C@@H]2N(Cc3ccccc3)c3ccccc3[C@@]23C[C@@H](C(=O)OC)N(C(C)=O)C3=N1	i	i	-1	-0.16	i	i
CCOC(=O)C(=CNc1ccc(Oc2cccnc2)nc1)C(=O)OCC	i	i	4.6*	0.2	i	i
Cc1ccc(C23CC4CC(CC(NC(=O)NCCN(C)C)(C4)C2)C3)cc1	i	i	-6	-4.3*	i	i
